In ChEMBL document CHEMBL2034936, “Discovery and extensive in vitro evaluations of NK-HDAC-1: a chiral histone deacetylase inhibitor as a promising lead” (J Med Chem, 2012):
In brackets after ≈: the same amount, converted by molar mass. Activity calls are given as the source filed them. No cut-off for these calls is given here.

Legend:
OVCAR-8 = experiment: cells; format: functional; settings: Homo sapiens, OVCAR-8, 72 h
HT-29 = experiment: Growth inhibition of human HT-29 cells after 72 hrs by MTS assay; format: functional; settings: HT-29, 72 h
KM12 = experiment: cells; format: functional; settings: Homo sapiens, KM12, 72 h
786-0 = experiment: cells; format: functional; settings: Homo sapiens, 786-0, 72 h
SK-OV-3 = experiment: cells; format: functional; settings: Homo sapiens, SK-OV-3, 72 h
NCI-H226 = experiment: cells; format: functional; settings: Homo sapiens, NCI-H226, 72 h
[1] = Half life in artificial intestinal fluid; format: physicochemical
SK-MEL-2 = experiment: cells; format: functional; settings: Homo sapiens, SK-MEL-2, 72 h
UACC-62 = experiment: Growth inhibition of human UACC62 cells after 72 hrs by MTS assay; format: functional; settings: UACC-62, 72 h
[2] = molecular target: T1, Histone deacetylase (Homo sapiens) (UniProt Q13547+O15379+Q9UBN7+Q92769+Q9UQL6+Q8WUI4+Q9BY41+Q96DB2+P56524+Q9UKV0+Q969S8); experiment: Inhibition of HDAC in human MDA-MB-231 cells assessed as stimulation of histone H3 acetylation at 0.5 uM by Western blot; format: cell-based; settings: TDE = time-dependent effect
Summary of the method: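 Time course in MDA-MB-231 cells at 0.5 μM, sampled from 3 h up to 24 h. Lysed in RIPA (pH 7.5, protease and phosphatase inhibitors) at 4 °C, then 60 μg protein run on SDS-PAGE. Western blot with anti-acetyl-histone H3 and ECL detection.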

PC-3 = experiment: cells; format: functional; settings: Homo sapiens, PC-3, 72 h
SK-MEL-5 = experiment: cells; format: functional; settings: Homo sapiens, SK-MEL-5, 72 h
MDA-MB-435 = experiment: cells; format: functional; settings: Homo sapiens, MDA-MB-435, 72 h
BT-549 = experiment: cells; format: functional; settings: Homo sapiens, BT-549, 72 h
[3] = molecular target: T1, Histone deacetylase (Homo sapiens); experiment: Inhibition of HDAC in human MDA-MB-231 cells assessed as stimulation of histone H3 acetylation at 5 uM incubated for 24 hrs by Western blot; format: cell-based
Summary of the method: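 MDA-MB-231 cells in 35-mm dishes, dosed 24 h at graded concentrations, then trypsinized and PBS-washed. Lysed in RIPA (50 mM Tris-HCl pH 7.5, protease and phosphatase inhibitors) for 30 min at 4 °C, then cleared at 12,000g. Lysate, 60 μg protein by BCA, run on SDS-PAGE and PVDF. Blotted with anti-acetyl-histone H3 and HRP anti-rabbit, read by ECL.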

NCI-H23 = experiment: cells; format: functional; settings: Homo sapiens, NCI-H23, 72 h
MDA-MB-231 = experiment: cells; format: functional; settings: Homo sapiens, MDA-MB-231, 72 h
[4] = Lipophilicity, log D of the compound in pH 7.4 PBS buffer; format: physicochemical
[5] = Solubility in pH 7.4 PBS buffer; format: physicochemical
OVCAR-3 = experiment: cells; format: functional; settings: Homo sapiens, OVCAR-3, 72 h
[6] = Apparent permeability from apical to basolateral side in human Caco2 cells at 10 uM; format: ADME, cell-based; settings: Caco-2
Summary of the method: (§1)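 Caco-2 monolayers, test compound at 10 μM. Apparent permeability measured in both directions, apical to basolateral and basolateral to apical. Efflux ratio = P_app B to A / P_app A to B. Run by a contract lab following published methods. Mean of three independent triplicate experiments.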

SNB-19 = experiment: cells; format: functional; settings: Homo sapiens, SNB-19, 72 h
NCI-H322M = experiment: Growth inhibition of human NCI-H322M cells after 72 hrs by MTS assay; format: functional
OVCAR-4 = experiment: cells; format: functional; settings: Homo sapiens, OVCAR-4, 72 h
SN12C = experiment: cells; format: functional; settings: Homo sapiens, 72 h
Histone deacetylase = experiment: Inhibition of HDAC in human HeLa cell nuclear extracts using Ac-Arg-Gly-Lys(Ac)-AMC substrate by fluorimetry; format: protein assay
in vitro = settings: human, MCF10A cells
SW-620 = experiment: cells; format: functional; settings: Homo sapiens, SW-620, 72 h
NCI-H522 = experiment: cells; format: functional; settings: Homo sapiens, NCI-H522, 72 h
UACC-257 = experiment: cells; format: functional; settings: Homo sapiens, UACC-257, 72 h
EKVX = experiment: cells; format: functional; settings: Homo sapiens, 72 h
T47D = experiment: cells; format: functional; settings: Homo sapiens, 72 h
[7] = Half life in mouse liver microsomes; format: ADME, Microsome
HCT-116 = experiment: Growth inhibition of human HCT116 cells after 72 hrs by MTS assay; format: functional; settings: HCT-116, 72 h
MDA-MB-468 = experiment: cells; format: functional; settings: Homo sapiens, MDA-MB-468, 72 h
RXF 393 = experiment: cells; format: functional; settings: Homo sapiens, RXF 393, 72 h
Malme-3M = experiment: cells; format: functional; settings: Homo sapiens, 72 h
SF-295 = experiment: cells; format: functional; settings: Homo sapiens, SF-295, 72 h
cells = format: functional; settings: Homo sapiens, Hs-578T, 72 h
U-251 = experiment: cells; format: functional; settings: Homo sapiens, U-251, 72 h
[8] = Half life in mouse plasma; format: ADME, cell-free
NCI-H460 = experiment: Growth inhibition of human NCI-H460 cells after 72 hrs by MTS assay; format: functional; settings: NCI-H460, 72 h
[9] = Half life in artificial gastric fluid; format: physicochemical
DU-145 = experiment: cells; format: functional; settings: Homo sapiens, DU-145, 72 h
SNB-75 = experiment: Growth inhibition of human SNB75 cells after 72 hrs by MTS assay; format: functional; settings: SNB-75, 72 h
M14 = experiment: cells; format: functional; settings: Homo sapiens, M14, 72 h
[10] = Apparent permeability from basolateral to apical side in human Caco2 cells at 10 uM; format: ADME, cell-based; settings: Caco-2
Summary of the method: as §1

CC(C)[C@@H](c1nc2ccccc2o1)n1cc(/C=C/C(=O)NO)nn1
GI50 (OVCAR-8): 84 nM
GI50 (HT-29): 79 nM
GI50 (KM12): 230 nM
GI50 (786-0): 170 nM
GI50 (SK-OV-3): 140 nM
GI50 (NCI-H226): 540 nM
half-life [1]: > 24 h
GI50 (SK-MEL-2): 87 nM
GI50 (UACC-62): 140 nM
inhibition [2]: tde
GI50 (PC-3): 120 nM
GI50 (SK-MEL-5): 100 nM
GI50 (MDA-MB-435): 91 nM
GI50 (BT-549): 52 nM
histone H3 acetylation activity (active/not active) [3]: Active
GI50 (NCI-H23): 140 nM
GI50 (MDA-MB-231): 520 nM
logD [4]: 2
solubility [5]: 20 µg/mL (≈ 61.1 µM)
GI50 (OVCAR-3): 220 nM
Papp A→B at 10 µM [6]: 6.61 ×10⁻⁶ cm/s
GI50 (SNB-19): 430 nM
GI50 (NCI-H322M): 140 nM
GI50 (OVCAR-4): 700 nM
GI50 (SN12C): 360 nM
IC50 (Histone deacetylase): 7 nM
GI50 at 48 h (in vitro): 1600 nM
GI50 (SW-620): 130 nM
GI50 (NCI-H522): 13 nM
GI50 (UACC-257): 88 nM
GI50 (EKVX): 240 nM
GI50 (T47D): 51 nM
half-life [7]: 3.25 h
GI50 (HCT-116): 38 nM
GI50 (MDA-MB-468): 150 nM
GI50 (RXF 393): 180 nM
GI50 (Malme-3M): 16 nM
GI50 (SF-295): 120 nM
GI50 (cells): 580 nM
GI50 (U-251): 180 nM
half-life [8]: 32 h
GI50 (NCI-H460): 150 nM
half-life [9]: 9.4 h
GI50 (DU-145): 160 nM
GI50 (SNB-75): 250 nM
GI50 (M14): 180 nM
Papp B→A at 10 µM [10]: 7.61 ×10⁻⁶ cm/s
